Data set [1] in a line: Cytotoxicity against human Hep3B cells after 24 hrs by MTT assay. It counts as cell-based. Conditions: hep 3b2, 24 h. (Tetrazolium assays rely on reduction of a dye to a coloured formazan, in cell work by metabolically active cells.)
Data set [2] addresses Hypoxia-inducible factor 1-alpha (Homo sapiens, UniProt Q16665). Nature of the data set: Inhibition of hypoxia-induced HIF1alpha protein accumulation in human Hep3B cells treated for 30 mins measured after 12 hrs by Western blot analysis. The settings on record: for inhibition: Hep 3B2. It counts as functional, cell-based, Hep 3B2. Put shortly:
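Hep3B cells (DMEM, 10% FBS, 37 °C) were pretreated with a range of compound concentrations for 30 min, then kept 12 h under normoxia or hypoxia (1% O2, 94% N2, 5% CO2, 37 °C). HIF-1α was detected by western blot with a mouse monoclonal anti-HIF-1α antibody. Topoisomerase-1 was probed as the loading control.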
(Immunoblotting shows a protein as a band on a membrane.)

A short description of data set [3]: Inhibition of NF-kappaB activity in human HeLa cells by SEAP reporter assay. It counts as cell-based. Put shortly:
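HeLa cells grown in DMEM with 10% FBS and penicillin/streptomycin at 37 °C, 5% CO2. NF-κB activity read by a secreted alkaline phosphatase (SEAP) reporter, with celastrol as positive control. Values are IC50s, mean ± SD from three experiments.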
On the technique in general: A reporter such as luciferase makes a cellular process visible.

The next data set deals with Hep 3B2. Nature of the data set: Inhibition of hypoxia-induced VEGF protein secretion in human Hep3B cells after 16 hrs by ELISA. It counts as functional, cell-based. Put shortly:
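Hep3B cells were seeded at 2 × 10^5 per well and exposed to a range of concentrations for 16 h under normoxia or hypoxia (1% O2, 5% CO2, 37 °C). VEGF in the culture supernatant was quantified with a DuoSet sandwich ELISA. 17-DMAG served as positive control. IC50s are mean ± SD from three experiments.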

Data set [4] can be described thus: Inhibition of hypoxia-induced HIF1alpha protein accumulation in human Hep3B cells treated for 30 mins measured after 12 hrs by Western blot analysis. The settings on record: hep 3b2.

Each structure is given as a SMILES string.

The term IC50 denotes the point on the concentration scale where inhibition reaches its midpoint.

For `COc1cc(O)cc2c1/C(=C\c1ccc(O)cc1)C(=O)O2`, the Activity entry in data set [1] is given as “Non-toxic”. Further, the 50% inhibitory concentration (IC50) in data set [2] worked out at 690 nM; in data set [3], 560 nM; in the data set on Hep 3B2 it was 930 nM. Besides, the inhibition entry in data set [2] is “Dose-dependent effect”.

As to `CC1=C(O)C(=O)C=C2C1=CC=C1[C@@]2(C)CC[C@@]2(C)[C@@H]3C[C@](C)(C(=O)O)CC[C@]3(C)CC[C@]12C` [CELASTROL], the half-inhibitory concentration (IC50) in data set [3] turned out to be 150 nM.

As for `COc1cc(/C=C/c2ccc(OC)c(O)c2)oc(=O)c1`, the Activity entry in data set [1] is on record as “Non-toxic”. For the same compound, the IC50 came to 810 nM in data set [2], 400 nM in data set [3] and 1040 nM in the data set on Hep 3B2. Further, the inhibition entry in data set [2] was “Dose-dependent effect”.

`CC(=O)OC(C)(C)/C=C/C(=O)[C@](C)(O)[C@H]1[C@H](O)C[C@@]2(C)[C@@H]3CC=C4[C@H](C[C@H](O)C(=O)C4(C)C)[C@]3(C)C(=O)C[C@]12C` [CUCURBITACIN B]: the inhibition entry in data set [2] is “Dose-dependent effect”. Moreover, the half-maximal inhibitory concentration (IC50) in data set [3] came to 61 nM; with Hep 3B2, 310 nM.

Consider `CC1=CC(=O)CC(C)(C)[C@@]1(O)/C=C/[C@@H](C)O` [BLUMENOL A], for which, in data set [1], the Activity entry is “Non-toxic”. Further, the IC50 in data set [2] came out at 15800 nM; in data set [3], 12300 nM; in the data set with Hep 3B2, 26200 nM.

As for `CO[C@H]1/C=C\C=C(/C)C(=O)NC2=CC(=O)C(NCCN(C)C)=C(C[C@@H](C)C[C@H](OC)[C@H](O)[C@@H](C)/C=C(\C)[C@@H]1OC(N)=O)C2=O` [ALVESPIMYCIN], the IC50 in data set [4] turned out to be 57 nM. In other words, the double-digit nanomolar range.

Turning to `CC(=O)OC(C)(C)/C=C/C(=O)[C@](C)(O)[C@H]1[C@H](O)C[C@@]2(C)[C@@H]3CC=C4[C@@H](C[C@H](O)C(=O)C4(C)C)[C@]3(C)C(=O)C[C@]12C` [CUCURBITACIN B], the Activity result in data set [1] was “Non-toxic”. Further, in data set [2], the half-inhibitory concentration (IC50) turned out to be 270 nM.

The record behind these values is ChEMBL document CHEMBL1165938, “An isoaurone and other constituents from Trichosanthes kirilowii seeds inhibit hypoxia-inducible factor-1 and nuclear factor-kappaB” (J Nat Prod, 2010).
